According to ChEMBL document CHEMBL1145115, “SAR analysis of adenosine diphosphate (hydroxymethyl)pyrrolidinediol inhibition of poly(ADP-ribose) glycohydrolase” (J Med Chem, 2003):
pIC50: −log10 of the molar value. Several values for one entry are separate records, joined by “and”; a condition that tells them apart may be missing. Equal entries are not always repeated.

Legend:
[1] = target: T1, Poly(ADP-ribose) glycohydrolase (Bos taurus, UniProt O02776); assay: (§1) The compound was tested for its ability to inhibit recombinant bovine polyadenosine diphosphoribose glycohydrolase catalytic fragment (rPARG-CF)
Outline: (§2)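 PARG activity was measured with 10 µM [α-32P]ADP-ribose polymers as substrate and varying inhibitor concentrations, with an inhibitor-free control. Enzyme was 0.25 ng of bovine thymus PARG, purified with a Red-Sepharose step, or 5 ng of rPARG-CF. Runs were done at least in triplicate. IC50 came from a sigmoidal fit of % activity against log[inhibitor].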

[2] = target: T1, Poly(ADP-ribose) glycohydrolase; assay: (§3) The compound was tested for its ability to inhibit bovine thymus polyadenosine diphosphoribose glycohydrolase (bPARG); outline: as §2
[3] = target: Poly(ADP-ribose) glycohydrolase (Bos taurus) (UniProt O02776); assay: as §1; outline: as §2
[4] = target: Poly(ADP-ribose) glycohydrolase (Bos taurus) (UniProt O02776); assay: as §3; outline: as §2

T1 sequence (O02776 whole entry, the tested form may be a part): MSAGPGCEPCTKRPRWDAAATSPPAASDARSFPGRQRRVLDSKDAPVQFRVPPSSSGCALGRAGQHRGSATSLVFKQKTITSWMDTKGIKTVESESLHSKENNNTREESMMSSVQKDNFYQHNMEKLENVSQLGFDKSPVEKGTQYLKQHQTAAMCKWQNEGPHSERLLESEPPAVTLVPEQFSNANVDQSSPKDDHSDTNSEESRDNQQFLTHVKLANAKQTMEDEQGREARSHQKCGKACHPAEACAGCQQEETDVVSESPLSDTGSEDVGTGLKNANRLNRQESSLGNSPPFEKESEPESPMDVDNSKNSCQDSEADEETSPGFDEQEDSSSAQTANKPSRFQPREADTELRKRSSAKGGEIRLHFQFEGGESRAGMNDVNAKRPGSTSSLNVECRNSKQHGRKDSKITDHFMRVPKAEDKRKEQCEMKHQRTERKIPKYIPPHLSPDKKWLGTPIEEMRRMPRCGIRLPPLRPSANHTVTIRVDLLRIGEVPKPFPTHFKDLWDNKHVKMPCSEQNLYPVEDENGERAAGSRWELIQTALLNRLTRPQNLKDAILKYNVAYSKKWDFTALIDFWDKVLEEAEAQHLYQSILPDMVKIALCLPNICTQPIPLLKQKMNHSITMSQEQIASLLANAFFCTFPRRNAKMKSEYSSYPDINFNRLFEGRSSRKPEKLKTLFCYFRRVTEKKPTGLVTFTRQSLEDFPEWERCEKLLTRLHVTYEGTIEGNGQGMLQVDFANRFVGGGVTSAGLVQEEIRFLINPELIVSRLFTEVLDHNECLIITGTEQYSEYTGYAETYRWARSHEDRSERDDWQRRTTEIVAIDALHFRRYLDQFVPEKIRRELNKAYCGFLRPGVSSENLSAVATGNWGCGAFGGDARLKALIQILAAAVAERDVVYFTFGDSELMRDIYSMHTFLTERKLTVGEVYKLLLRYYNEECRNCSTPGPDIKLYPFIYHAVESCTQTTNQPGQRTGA
Chain of Poly(ADP-ribose) glycohydrolase (Bos taurus) (O02776 whole entry): as the sequence (O02776 whole entry, the tested form may be a part) above

In the case of [N-]=[N+]=Nc1nc2c(N)ncnc2n1C1O[C@H](COP(=O)(O)OP(=O)(O)OC[C@H]2NC[C@H](O)[C@@H]2O)[C@@H](O)[C@H]1O (stereo partly drawn), the pIC50 [1] was 6.36 and the pIC50 [2] was 6.41.

With Nc1nc(O)c2ncn(C3O[C@H](COP(=O)(O)OP(=O)(O)OCC4NC[C@H](O)[C@@H]4O)[C@@H](O)[C@H]3O)c2n1 (stereo partly drawn) the Log IC50 [3] was 2.99 µM and the Log IC50 [4] was > 3 µM.

For Nc1ncnc2c1ncn2[C@@H]1O[C@H](CO[P@](=O)(O)O[P@@](=O)(O)OC[C@H]2NC[C@H](O)[C@@H]2O)[C@@H](O)[C@H]1O [ADENOSINE DIPHOSPHATE (HYDROXYMETHYL)PYRROLIDINEDIOL], the pIC50 [1] was 5.85 and 6.00 and the pIC50 [2] was 6.48.

In the case of Nc1ncnc2c1nc(Sc1ccc(Cl)cc1)n2C1O[C@H](COP(=O)(O)OP(=O)(O)OC[C@H]2NC[C@H](O)[C@@H]2O)[C@@H](O)[C@H]1O (stereo partly drawn), the pIC50 [1] was 3.92 and the Log IC50 [3] was 2.07 µM.

Nc1ncnc2c1ncn2C1O[C@H](COP(=O)(O)OP(=O)(O)OCC2C[C@@H](O)CN2)[C@@H](O)[C@H]1O (stereo partly drawn) [ADENOSINE DIPHOSPHATE (HYDROXYMETHYL)PYRROLIDINE MONOALCOHOL] gave a pIC50 [1] of 5.38, a Log IC50 [3] of 0.623 µM and a pIC50 [2] of 5.51. For the same compound, the Log IC50 [4] was 0.48 µM.

For Nc1nc2c(ncn2C2O[C@H](COP(=O)(O)OP(=O)(O)OCC3NC[C@H](O)[C@@H]3O)[C@@H](O)[C@H]2O)c(=O)[nH]1 (stereo partly drawn), the pIC50 [1] was 3.01 and the pIC50 [2] was < 3.00.

Nc1ncnc2c1ncn2C1O[C@H](COP(=O)(O)OP(=O)(O)OCC2CCCN2)[C@@H](O)[C@H]1O (stereo partly drawn) [ADENOSINE DIPHOSPHATE (HYDROXYMETHYL)PYRROLIDINE] was tested, and the pIC50 [1] was 4.20, the Log IC50 [3] was 1.8 µM and the pIC50 [2] was 4.72. The Log IC50 [4] was 1.28 µM.

Work on [N-]=[N+]=Nc1nc(N)c2ncn(C3O[C@H](COP(=O)(O)OP(=O)(O)OC[C@H]4NC[C@H](O)[C@@H]4O)[C@@H](O)[C@H]3O)c2n1 (stereo partly drawn) yielded a pIC50 [1] of 3.83, a Log IC50 [3] of 2.17 µM and a pIC50 [2] of 3.54. The Log IC50 [4] was 2.45 µM.

For CCCCCCNc1ncnc2c1ncn2C1O[C@H](COP(=O)(O)OP(=O)(O)OCC2NC[C@H](O)[C@@H]2O)[C@@H](O)[C@H]1O (stereo partly drawn), the pIC50 [1] was 3.29 and the Log IC50 [3] was 2.71 µM.

For Nc1ncnc2c1nc(NCCCCCCNC(=O)C(F)(F)F)n2C1O[C@H](COP(=O)(O)OP(=O)(O)OC[C@H]2NC[C@H](O)[C@@H]2O)[C@@H](O)[C@H]1O (stereo partly drawn), the pIC50 [1] was 3.24 and the Log IC50 [3] was 2.75 µM.

For NCCCCCCNc1nc2c(N)ncnc2n1C1O[C@H](COP(=O)(O)OP(=O)(O)OC[C@H]2NC[C@H](O)[C@@H]2O)[C@@H](O)[C@H]1O (stereo partly drawn), the pIC50 [1] was 5.02 and the Log IC50 [3] was 0.97 µM.
